Data as given in ChEMBL document CHEMBL4689842, “EUbOPEN Chemogenomics Library wave 1” (2021).

Tests used:
Assay type in all cases: toxicity, cell-based
[1] = system: Fibroblast; assay: Multiplex assay against human fibroblast
Summary of the method: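 Live cells were stained at seeding with Hoechst33342, BioTracker Green Microtubule Cytoskeleton Dye, MitoTracker Red and Annexin V Alexa Fluor 680. Following compound addition, they were imaged on a CQ1 microscope at 37°C and 5% CO2 and gated by CellPathfinder machine learning into Hoechst high-intensity objects or normal cells, with normal cells split into healthy, pyknosed or fragmented nuclei and pyknosed cells into mitotic or apoptotic. Tubulin, mitochondrial-mass and membrane-permeability phenotypes are per cents of healthy-nucleus cells.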

[2] = system: Fibroblast; assay: Incucyte cell viability with human fibroblast; conditions: 10 µM, compound concentration 10 uM; further: filed as whole numbers so only -1 and 0 and 1 occur
[3] = system: U2OS; assay: Incucyte cell viability with U2OS; conditions: human, 10 µM, compound concentration 10 uM; further: filed as whole numbers so only -1 and 0 and 1 occur
[4] = 12 h, 1 µM, compound concentration 1 uM, replicate 1
[5] = 12 h, 1 µM, compound concentration 1 uM, replicate 2
[6] = 12 h, 10 µM, compound concentration 10 uM, replicate 1
[7] = 12 h, 10 µM, compound concentration 10 uM, replicate 2
[8] = 24 h, 1 µM, compound concentration 1 uM, replicate 1
[9] = 24 h, 1 µM, compound concentration 1 uM, replicate 2
[10] = 24 h, 10 µM, compound concentration 10 uM, replicate 1
[11] = 24 h, 10 µM, compound concentration 10 uM, replicate 2
[12] = 48 h, 1 µM, compound concentration 1 uM, replicate 1
[13] = 48 h, 1 µM, compound concentration 1 uM, replicate 2
[14] = 48 h, 10 µM, compound concentration 10 uM, replicate 1
[15] = 48 h, 10 µM, compound concentration 10 uM, replicate 2
[16] = 0 h, replicate number 1, timepoint 0 hours
[17] = 6 h, replicate number 2, timepoint 6 hours
[18] = 12 h, replicate number 1, timepoint 12 hours
[19] = 18 h, replicate number 1, timepoint 18 hours
[20] = 24 h, replicate number 1, timepoint 24 hours

What does the source list for `CCc1cc2c(cc1CC)CC(NC[C@H](O)c1ccc(O)c3[nH]c(=O)ccc13)C2` [INDACATEROL]?
Population Apoptotic (%) [1, 4]: 57%; Population Fragmented Nuclei (%) [1, 4]: 22%; Population Healthy Nuclei (%) [1, 4]: 53%; Population Hoechst High Intensity Objects (%) [1, 4]: 9%; Population Membrane Permeable-Phenotype (%) [1, 4]: 21%; Population Mitochondria Different-Phenotype (%) [1, 4]: 10%; Population Mitotic Cells (%) [1, 4]: 42%; Population Normal (%) [1, 4]: 90%; Population Pyknosed Nuclei (%) [1, 4]: 23%; Population Tubulin-Different-Phenotype (%) [1, 4]: 35%; Total Cell Count [1, 4]: 187; Population Apoptotic (%) [1, 5]: 33%; Population Fragmented Nuclei (%) [1, 5]: 3%; Population Healthy Nuclei (%) [1, 5]: 92%; Population Hoechst High Intensity Objects (%) [1, 5]: 7%; Population Membrane Permeable-Phenotype (%) [1, 5]: 1%; Population Mitochondria Different-Phenotype (%) [1, 5]: 11%; Population Mitotic Cells (%) [1, 5]: 66%; Population Normal (%) [1, 5]: 92%; Population Pyknosed Nuclei (%) [1, 5]: 4%; Population Tubulin-Different-Phenotype (%) [1, 5]: 14%; Total Cell Count [1, 5]: 71; Population Apoptotic (%) [1, 6]: 71%; Population Fragmented Nuclei (%) [1, 6]: 35%; Population Healthy Nuclei (%) [1, 6]: 45%; Population Hoechst High Intensity Objects (%) [1, 6]: 22%; Population Membrane Permeable-Phenotype (%) [1, 6]: 1%; Population Mitochondria Different-Phenotype (%) [1, 6]: 43%; Population Mitotic Cells (%) [1, 6]: 28%; Population Normal (%) [1, 6]: 77%; Population Pyknosed Nuclei (%) [1, 6]: 19%; Population Tubulin-Different-Phenotype (%) [1, 6]: 74%; Total Cell Count [1, 6]: 230; Population Apoptotic (%) [1, 7]: 68%; Population Fragmented Nuclei (%) [1, 7]: 15%; Population Healthy Nuclei (%) [1, 7]: 64%; Population Hoechst High Intensity Objects (%) [1, 7]: 6%; Population Membrane Permeable-Phenotype (%) [1, 7]: 23%; Population Mitochondria Different-Phenotype (%) [1, 7]: 98%; Population Mitotic Cells (%) [1, 7]: 31%; Population Normal (%) [1, 7]: 93%; Population Tubulin-Different-Phenotype (%) [1, 7]: 88%; Total Cell Count [1, 7]: 71; Population Apoptotic (%) [1, 8]: 69%; Population Fragmented Nuclei (%) [1, 8]: 23%; Population Healthy Nuclei (%) [1, 8]: 62%; Population Hoechst High Intensity Objects (%) [1, 8]: 10%; Population Membrane Permeable-Phenotype (%) [1, 8]: 18%; Population Mitochondria Different-Phenotype (%) [1, 8]: 5%; Population Mitotic Cells (%) [1, 8]: 30%; Population Normal (%) [1, 8]: 89%; Population Pyknosed Nuclei (%) [1, 8]: 13%; Population Tubulin-Different-Phenotype (%) [1, 8]: 36%; Total Cell Count [1, 8]: 184; Population Apoptotic (%) [1, 9]: 14%; Population Fragmented Nuclei (%) [1, 9]: 4%; Population Healthy Nuclei (%) [1, 9]: 86%; Population Hoechst High Intensity Objects (%) [1, 9]: 3%; Population Membrane Permeable-Phenotype (%) [1, 9]: 0%; Population Mitochondria Different-Phenotype (%) [1, 9]: 10%; Population Mitotic Cells (%) [1, 9]: 85%; Population Normal (%) [1, 9]: 96%; Population Pyknosed Nuclei (%) [1, 9]: 9%; Population Tubulin-Different-Phenotype (%) [1, 9]: 12%; Total Cell Count [1, 9]: 73; Population Apoptotic (%) [1, 10]: 71%; Population Fragmented Nuclei (%) [1, 10]: 30%; Population Healthy Nuclei (%) [1, 10]: 49%; Population Hoechst High Intensity Objects (%) [1, 10]: 33%; Population Membrane Permeable-Phenotype (%) [1, 10]: 5%; Population Mitochondria Different-Phenotype (%) [1, 10]: 55%; Population Mitotic Cells (%) [1, 10]: 28%; Population Normal (%) [1, 10]: 66%; Population Pyknosed Nuclei (%) [1, 10]: 19%; Population Tubulin-Different-Phenotype (%) [1, 10]: 77%; Total Cell Count [1, 10]: 243; Population Apoptotic (%) [1, 11]: 89%; Population Fragmented Nuclei (%) [1, 11]: 11%; Population Healthy Nuclei (%) [1, 11]: 67%; Population Hoechst High Intensity Objects (%) [1, 11]: 6%; Population Membrane Permeable-Phenotype (%) [1, 11]: 59%; Population Mitochondria Different-Phenotype (%) [1, 11]: 100%; Population Mitotic Cells (%) [1, 11]: 10%; Population Normal (%) [1, 11]: 93%; Population Pyknosed Nuclei (%) [1, 11]: 20%; Population Tubulin-Different-Phenotype (%) [1, 11]: 86%; Total Cell Count [1, 11]: 78; Population Apoptotic (%) [1, 12]: 30%; Population Fragmented Nuclei (%) [1, 12]: 29%; Population Healthy Nuclei (%) [1, 12]: 64%; Population Hoechst High Intensity Objects (%) [1, 12]: 10%; Population Membrane Permeable-Phenotype (%) [1, 12]: 20%; Population Mitochondria Different-Phenotype (%) [1, 12]: 0%; Population Mitotic Cells (%) [1, 12]: 69%; Population Normal (%) [1, 12]: 89%; Population Pyknosed Nuclei (%) [1, 12]: 6%; Population Tubulin-Different-Phenotype (%) [1, 12]: 20%; Total Cell Count [1, 12]: 222; Population Apoptotic (%) [1, 13]: 100%; Population Fragmented Nuclei (%) [1, 13]: 37%; Population Healthy Nuclei (%) [1, 13]: 60%; Population Hoechst High Intensity Objects (%) [1, 13]: 15%; Population Membrane Permeable-Phenotype (%) [1, 13]: 7%; Population Mitochondria Different-Phenotype (%) [1, 13]: 4%; Population Mitotic Cells (%) [1, 13]: 0%; Population Normal (%) [1, 13]: 84%; Population Pyknosed Nuclei (%) [1, 13]: 1%; Population Tubulin-Different-Phenotype (%) [1, 13]: 35%; Total Cell Count [1, 13]: 82; Population Apoptotic (%) [1, 14]: 70%; Population Fragmented Nuclei (%) [1, 14]: 38%; Population Healthy Nuclei (%) [1, 14]: 46%; Population Hoechst High Intensity Objects (%) [1, 14]: 51%; Population Membrane Permeable-Phenotype (%) [1, 14]: 1%; Population Mitochondria Different-Phenotype (%) [1, 14]: 54%; Population Mitotic Cells (%) [1, 14]: 29%; Population Normal (%) [1, 14]: 48%; Population Pyknosed Nuclei (%) [1, 14]: 14%; Population Tubulin-Different-Phenotype (%) [1, 14]: 67%; Total Cell Count [1, 14]: 237; Population Apoptotic (%) [1, 15]: 66%; Population Fragmented Nuclei (%) [1, 15]: 52%; Population Healthy Nuclei (%) [1, 15]: 44%; Population Hoechst High Intensity Objects (%) [1, 15]: 37%; Population Membrane Permeable-Phenotype (%) [1, 15]: 0%; Population Mitochondria Different-Phenotype (%) [1, 15]: 28%; Population Mitotic Cells (%) [1, 15]: 33%; Population Normal (%) [1, 15]: 62%; Population Pyknosed Nuclei (%) [1, 15]: 3%; Population Tubulin-Different-Phenotype (%) [1, 15]: 61%; Total Cell Count [1, 15]: 465; Growth Rate [2, 16]: 1; Growth Rate [2, 17]: 0; Growth Rate [2, 18]: 0; Growth Rate [2, 19]: 0; Growth Rate [2, 20]: 0; Growth Rate [3, 16]: 1; Growth Rate [3, 17]: 1; Growth Rate [3, 18]: 1; Growth Rate ([3]; 12 h, replicate number 2, timepoint 12 hours): 0; Growth Rate [3, 19]: 0; Growth Rate [3, 20]: 0
